Measurements reported in ChEMBL document CHEMBL4304748, “Design, Synthesis, and Biological Evaluation of a New Series of Carvedilol Derivatives That Protect Sensory Hair Cells from Aminoglycoside-Induced Damage by Blocking the Mechanoelectrical Transducer Channel” (J Med Chem, 2019).
Active and inactive are the calls of the source. No cut-off for these calls is given here.

How the values were obtained:
[1] = Otoprotective activity against gentamicin-induced outer hair cell death in CD-1 mouse cochlea at 5 uM after 48 hrs by TRITC-phalloidin staining-based microscopic analysis relative to control; format: functional
Summary of the method: (§1)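 Mouse cochlear cultures coincubated for 48 h with 5 μM gentamicin plus compound (5, 10 or 20 μM). OHCs counted in a 300 μm long segment of the mid-basal cochlea. Counts compared with 0.5% DMSO control and with gentamicin + 0.5% DMSO cultures.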

[2] = Cytotoxicity in CD-1 mouse cochlea assessed as induction of cell death in outer hair cell at >=30 uM after 48 hrs by confocal microscopic analysis; format: toxicity, tissue-based
Summary of the method: (§2)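 Mouse cochlear cultures exposed for 48 h to compound, either alone or with 5 μM gentamicin. Controls received 0.5% DMSO, or 5 μM gentamicin + 0.5% DMSO. Hair cell survival counted in a 300 μm segment of the mid-basal region. Confocal imaging used to assess IHC and OHC stereociliary bundle morphology.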

Mus musculus [3] = organism: Mus musculus; assay: Inhibition of MET in CD-1 mouse cochlea outer hair cells assessed as reduction in MET currents at 1 to 10 uM measured at -150 mV to +100 mV membrane potential by patch clamp assay
Mus musculus [4] = organism: Mus musculus; assay: Inhibition of MET in CD-1 mouse cochlear outer hair cells assessed as reduction in MET currents at 1 to 10 uM measured at -164 mV membrane potential by patch clamp assay
Summary of the method: (§3)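 MET currents recorded from OHCs before and during extracellular superfusion of compound at 1, 3 and 10 μM, over membrane potentials from -164 to +96 mV. Currents normalized to the peak control current at +96 mV for each cell. Dose–response curves built at each membrane potential and fitted with eq 1 to give K_D and Hill coefficient.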

[5] = Binding affinity to MET in CD-1 mouse cochlear outer hair cells measured at -164 mV membrane potential by patch clamp assay; summary of the method: as §3
[6] = Cytotoxicity in CD-1 mouse cochlea assessed as disruption of hair bundle morphology in inner hair cell at 30 uM after 48 hrs by confocal microscopic analysis; format: toxicity, tissue-based; summary of the method: as §2
[7] = Binding affinity to MET in CD-1 mouse cochlear outer hair cells measured at +16 mV membrane potential by patch clamp assay; summary of the method: as §3
[8] = Binding affinity to MET in CD-1 mouse cochlear outer hair cells measured at +96 mV membrane potential by patch clamp assay; summary of the method: as §3
[9] = Binding affinity to MET in CD-1 mouse cochlear outer hair cells measured at -84 mV membrane potential by patch clamp assay; summary of the method: as §3
Mus musculus [10] = organism: Mus musculus; assay: (§4) Otoprotective activity against gentamicin-induced outer hair cell death in CD-1 mouse cochlea at 20 uM after 48 hrs by TRITC-phalloidin staining-based microscopic analysis relative to control; format: functional; summary of the method: as §1
Mus musculus [11] = organism: Mus musculus; assay: (§5) Otoprotective activity against gentamicin-induced outer hair cell death in CD-1 mouse cochlea at 10 uM after 48 hrs by TRITC-phalloidin staining-based microscopic analysis relative to control; format: functional; summary of the method: as §1
[12] = Cytotoxicity in CD-1 mouse cochlea assessed as induction of cell death in outer hair cell at 30 uM in presence of gentamicin after 48 hrs by confocal microscopic analysis; format: toxicity, tissue-based; summary of the method: as §2
[13] = Cytotoxicity in CD-1 mouse cochlea assessed as disruption of hair bundle morphology in outer hair cell at 30 uM after 48 hrs by confocal microscopic analysis; format: toxicity, tissue-based; summary of the method: as §2
Mus musculus [14] = organism: Mus musculus; assay: Inhibition of MET in CD-1 mouse cochlea outer hair cells assessed as blockade of MET currents at 10 uM measured at -160 mV to +80 mV membrane potential by patch clamp assay relative to control
Summary of the method: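 OHC MET currents recorded before and during exposure to 10 μM compound. Fractional block taken as the current during exposure relative to the control current at each membrane potential.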

Mus musculus [15] = organism: Mus musculus; assay: Inhibition of MET channel in CD-1 mouse cochlea outer hair bundles assessed as time constant of inward current decline at 1 uM at holding potential of […] by patch clamp assay
Summary of the method: (§6)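 MET channels opened by steps from a holding potential of -84 mV, with 1 or 3 μM compound superfused. Currents averaged from 10 repetitions. The current decline was fitted with single exponentials to give time constants, and drug entry rates into hair cells were calculated from these.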

Mus musculus [16] = organism: Mus musculus; assay: Inhibition of MET channel in CD-1 mouse outer hair bundles assessed as time constant of inward current decline at 3 uM at holding potential of […] by patch clamp assay; summary of the method: as §6
Mus musculus [17] = organism: Mus musculus; assay: Inhibition of MET channel in CD-1 mouse cochlea outer hair cells assessed as reduction in GTTR uptake at 100 uM preincubated for 5 mins followed by GTTR addition and measured after 24 mins by microscopic method
Summary of the method: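 Mouse cochlear cultures pre-incubated 5 min with 100 μM compound or 1% DMSO, then 0.2 μM gentamicin Texas Red (GTTR) added. GTTR fluorescence intensity measured in first-row OHCs, with 10 cells analysed from each of three separate experiments (N = 30).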

Danio rerio [18] = organism: Danio rerio; assay: Otoprotective activity against neomycin-induced neuromast hair cell death in 4 days post fertilized AB zebrafish larvae assessed as increase in hair cell survival incubated for 1 hr by inverted microscopic method; format: functional, organism-based
Danio rerio [19] = organism: Danio rerio; assay: Otoprotective activity against gentamicin-induced neuromast hair cell death in 4 days post fertilized AB zebrafish larvae assessed as increase in hair cell survival incubated for 6 hrs by inverted microscopic method; format: functional, organism-based
[20] = Toxicity in 3 days post fertilized AB zebrafish larvae assessed as reduction in larvae survival at 100 uM incubated for 48 hrs; parameters: species or system Danio rerio; conditions: in vivo
Summary of the method: (§7)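 Zebrafish larvae at 3 dpf treated with compound at 30 or 100 μM for 48 h in three trials. Larvae scored for survival and for circulation, then startled and assayed for movement.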

[21] = Toxicity in 3 days post fertilized AB zebrafish larvae assessed as reduction in larvae survival at 30 uM incubated for 48 hrs; parameters: species or system Danio rerio; conditions: in vivo; summary of the method: as §7
[22] = Toxicity in 3 days post fertilized AB zebrafish larvae assessed as effect on blood circulation at 100 uM incubated for 48 hrs by inverted microscopic method; parameters: species or system Danio rerio; conditions: in vivo; summary of the method: as §7
[23] = Toxicity in 3 days post fertilized AB zebrafish larvae assessed as effect on blood circulation at 30 uM incubated for 48 hrs by inverted microscopic method; parameters: species or system Danio rerio; conditions: in vivo; summary of the method: as §7
[24] = Toxicity in 3 days post fertilized AB zebrafish larvae assessed as effect on larval movement at 100 uM incubated for 48 hrs; parameters: species or system Danio rerio; conditions: in vivo; summary of the method: as §7
Klebsiella pneumoniae [25] = assay: Effect on gentamycin-induced antibacterial activity against Klebsiella pneumoniae at 2.2 uM incubated for 16 to 20 hrs by BacTiter-Glo assay; format: ADME, organism-based; conditions: in vivo
Pseudomonas aeruginosa [26] = assay: Effect on gentamycin-induced antibacterial activity against Pseudomonas aeruginosa at 2.2 uM incubated for 16 to 20 hrs by BacTiter-Glo assay; format: ADME, organism-based; conditions: in vivo
Staphylococcus aureus [27] = assay: Effect on gentamycin-induced antibacterial activity against Staphylococcus aureus at 2.2 uM incubated for 16 to 20 hrs by BacTiter-Glo assay; format: ADME, organism-based; conditions: in vivo
Klebsiella pneumoniae [28] = assay: Effect on gentamycin-induced antibacterial activity against Klebsiella pneumoniae at 11 uM incubated for 16 to 20 hrs by BacTiter-Glo assay; format: ADME, organism-based; conditions: in vivo
Pseudomonas aeruginosa [29] = assay: Effect on gentamycin-induced antibacterial activity against Pseudomonas aeruginosa at 11 uM incubated for 16 to 20 hrs by BacTiter-Glo assay; format: ADME, organism-based; conditions: in vivo
Staphylococcus aureus [30] = assay: Effect on gentamycin-induced antibacterial activity against Staphylococcus aureus at 11 uM incubated for 16 to 20 hrs by BacTiter-Glo assay; format: ADME, organism-based; conditions: in vivo
[31] = Cytotoxicity against CD-1 mouse cochlea assessed as induction of cell death in outer hair cell at >=30 uM after 48 hrs in presence of gentamicin by confocal microscopic analysis; format: toxicity, tissue-based; summary of the method: as §2
[32] = Cytotoxicity in CD-1 mouse cochlea assessed as induction of cell death in outer hair cell at 10 to 20 uM after 48 hrs by confocal microscopic analysis; format: toxicity, tissue-based; summary of the method: as §2
[33] = Cytotoxicity in CD-1 mouse cochlea assessed as induction of cell damage in inner hair cell at 20 uM in presence of gentamicin after 48 hrs by confocal microscopic analysis; format: toxicity, tissue-based; summary of the method: as §2
[34] = Cytotoxicity in CD-1 mouse cochlea assessed as disruption of hair bundle morphology in inner hair cell at 20 uM in presence of gentamicin after 48 hrs by confocal microscopic analysis; format: toxicity, tissue-based; summary of the method: as §2
[35] = Cytotoxicity in CD-1 mouse cochlea assessed as disruption of hair bundle morphology in outer hair cell at 20 uM in presence of gentamicin after 48 hrs by confocal microscopic analysis; format: toxicity, tissue-based; summary of the method: as §2
[36] = Cytotoxicity in CD-1 mouse cochlea assessed as disruption of hair bundle morphology in inner hair cell at 20 uM after 48 hrs by confocal microscopic analysis; format: toxicity, tissue-based; summary of the method: as §2
[37] = Cytotoxicity in CD-1 mouse cochlea assessed as disruption of hair bundle morphology in outer hair cell at 20 uM after 48 hrs by confocal microscopic analysis; format: toxicity, tissue-based; summary of the method: as §2
[38] = Cytotoxicity in CD-1 mouse cochlea assessed as induction of cell damage in inner hair cell at 20 uM after 48 hrs by confocal microscopic analysis; format: toxicity, tissue-based; summary of the method: as §2
[39] = Cytotoxicity in CD-1 mouse cochlea assessed as induction of cell death in inner hair cell at >=30 uM in presence of gentamicin after 48 hrs by confocal microscopic analysis; format: toxicity, tissue-based; summary of the method: as §2
[40] = Cytotoxicity in CD-1 mouse cochlea assessed as induction of cell death in inner hair cell at >=30 uM after 48 hrs by confocal microscopic analysis; format: toxicity, tissue-based; summary of the method: as §2
[41] = as §4; format: functional; summary of the method: as §1
[42] = as §5; format: functional; summary of the method: as §1
Mus musculus [43] = organism: Mus musculus; conditions: CD-1, 10 uM
Mus musculus [44] = organism: Mus musculus; conditions: CD-1, 10 uM; remark: listed apart in the source
Mus musculus [45] = organism: Mus musculus; conditions: CD-1, 10 uM; remark: listed apart in the source
Mus musculus [46] = organism: Mus musculus; conditions: CD-1, 1 to 10 uM
Mus musculus [47] = organism: Mus musculus; conditions: CD-1, 1 to 10 uM; remark: listed apart in the source
Mus musculus [48] = organism: Mus musculus; assay: Inhibition of MET in CD-1 mouse outer hair cells assessed as reduction in MET currents at 3 to 10 uM measured at -160 mV to +96 mV membrane potential by patch clamp assay
[49] = Solubility of the compound; format: physicochemical

## COc1ccccc1OCCNCCCOc1cccc2[nH]c3ccccc3c12
[1]
  Activity: 88%
[2]
  Activity: Toxic
Mus musculus [3]
  inhibition: Active
Mus musculus [4]
  inhibition: inactive
[5]
  Kd: 4600 nM
[6]
  Activity: Toxic
[7]
  Kd: 1000 nM
[8]
  Kd: 1700 nM
[9]
  Kd: 2400 nM
Mus musculus [10]
  Activity: Active
Mus musculus [11]
  Activity: Active
[12]
  Activity: Non-Toxic
[13]
  Activity: Toxic
Mus musculus [14]
  inhibition: 100%
Mus musculus [15]
  TIME: 2.75e-06 h
Mus musculus [16]
  TIME: 1.67e-06 h
Mus musculus [17]
  inhibition: Active
Danio rerio [18]
  EC50: 2080 nM
Danio rerio [19]
  EC50: 10800 nM
[20]
  Activity: Non-Toxic
[21]
  Activity: Non-Toxic
[22]
  Activity: Non-Toxic
[23]
  Activity: Non-Toxic
[24]
  Activity: Non-Toxic
Klebsiella pneumoniae [25]
  Activity: Non-Toxic
Pseudomonas aeruginosa [26]
  Activity: Non-Toxic
Staphylococcus aureus [27]
  Activity: Non-Toxic
Klebsiella pneumoniae [28]
  Activity: Non-Toxic
Pseudomonas aeruginosa [29]
  Activity: Non-Toxic
Staphylococcus aureus [30]
  Activity: Non-Toxic

## COc1ccccc1OCCNCC(O)COc1cccc2[nH]c3ccccc3c12 (stereo not drawn) [CARVEDILOL]
[1]
  Activity: 54%
[31]
  Activity: Toxic
[32]
  Activity: Non-Toxic
[33]
  Activity: Toxic
[34]
  Activity: Toxic
[35]
  Activity: Toxic
[36]
  Activity: Toxic
[37]
  Activity: Toxic
[38]
  Activity: Toxic
[2]
  Activity: Toxic
[39]
  Activity: Toxic
[40]
  Activity: Toxic
Mus musculus [4]
  inhibition: inactive
[5]
  Kd: 6300 nM
[7]
  Kd: 100 nM
[8]
  Kd: 1500 nM
[9]
  Kd: 2000 nM
[41]
  Activity: 100%
[42]
  Activity: 100%
Mus musculus [15]
  TIME: 5e-06 h
Mus musculus [16]
  TIME: 2.67e-06 h
Mus musculus [17]
  inhibition: Active
Danio rerio [18]
  EC50: 2470 nM
Danio rerio [19]
  EC50: 11000 nM
[20]
  Activity: Toxic
[21]
  Activity: Non-Toxic
[22]
  Activity: Toxic
[23]
  Activity: Non-Toxic
[24]
  Activity: Toxic
Klebsiella pneumoniae [25]
  Activity: Non-Toxic
Pseudomonas aeruginosa [26]
  Activity: Non-Toxic
Staphylococcus aureus [27]
  Activity: Non-Toxic
Klebsiella pneumoniae [28]
  Activity: Non-Toxic
Pseudomonas aeruginosa [29]
  Activity: Non-Toxic
Staphylococcus aureus [30]
  Activity: Non-Toxic
Mus musculus [43]
  inhibition: Active
Mus musculus [44]
  inhibition: Active
Mus musculus [45]
  inhibition: Active
Mus musculus [46]
  inhibition: Active
Mus musculus [47]
  inhibition: inactive

## COc1ccccc1OCCN(CCCOc1cccc2[nH]c3ccccc3c12)CCOc1ccccc1OC
Mus musculus [11]
  Activity: inactive
Mus musculus [48]
  inhibition: inactive
[49]
  solubility: Insoluble
